According to ChEMBL document CHEMBL4330056, “Synthesis and Cytotoxic and Antiviral Profiling of Pyrrolo- and Furo-Fused 7-Deazapurine Ribonucleosides” (J Med Chem, 2018):
pEC50, pIC50: −log10 of the molar value. Activity calls are given as the source filed them. No cut-off for these calls is given here.

Assays:
CCRF-CEM [1] = experiment: Induction of cell cycle arrest in human CCRF-CEM cells assessed as accumulation at S phase at IC50 concentration after 24 hrs by propidium iodide-staining based flow cytometry (reference value: 41.08%); format: functional
[2] = Metabolic stability in human liver microsomes assessed as compound remaining at 5 umol/L after 60 mins relative to control; format: ADME, Microsome; conditions: read-out: Stability
How it was run: (§1)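 Human microsomal fraction; percent compound remaining over time.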

[3] = Protein binding in human plasma; format: ADME, cell-free; conditions: read-out: PPB (converted)
CCRF-CEM [4] = experiment: Inhibition of RNA synthesis in human CCRF-CEM cells assessed as RNA synthesis level at 5 times IC50 concentration after 24 hrs by BrU incorporation assay (reference value: 49.89%); format: functional; set-up: scale not given: the % may be the effect or the level left
CCRF-CEM [5] = experiment: Induction of cell cycle arrest in human CCRF-CEM cells assessed as accumulation at G0/G1 phase at IC50 concentration after 24 hrs by propidium iodide-staining based flow cytometry (reference value: 39.70%); format: functional
[6] = Metabolic stability in human liver microsomes assessed as compound remaining at 5 umol/L after 15 mins relative to control; format: ADME, Microsome; conditions: read-out: Stability; how it was run: as §1
[7] = Effective permeability of the compound at 20 umol/L by PAMPA; format: ADME; conditions: 20 µM
CCRF-CEM [8] = experiment: Induction of cell cycle arrest in human CCRF-CEM cells assessed as accumulation at G0/G1 phase at 5 times IC50 concentration after 24 hrs by propidium iodide-staining based flow cytometry (reference value: 39.70%); format: functional
CCRF-CEM [9] = experiment: Inhibition of mitosis in human CCRF-CEM cells assessed Ser10 H3 phosphorylation positive cells at IC50 concentration after 24 hrs by flow cytometry relative to total cell population (reference value: 1.36%); format: functional; set-up: scale not given: the % may be the effect or the level left
[10] = Stability in human plasma assessed as compound remaining at 3.3 umol/L after 15 mins by RF-MS analysis relative to control; format: ADME, cell-free; conditions: read-out: Stability
[11] = Mitochondrial toxicity in human OCI-AML2 cells assessed as reduction in oxidative phosphorylation-based viability after 72 hrs by CellTiterGlo assay; format: cell-based
How it was run: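 OCI-AML2 leukemia cells, which rely on mitochondrial OXPHOS, treated for 3 days in a survival assay; IC50 reported.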

[12] = Stability in human plasma assessed as compound remaining at 3.3 umol/L after 30 mins by RF-MS analysis relative to control; format: ADME, cell-free; conditions: read-out: Stability
HL-60 = experiment: Antiproliferative activity against human HL60 cells after 72 hrs by XTT assay; format: functional, cell-based; conditions: HL-60, 72 h
[13] = Chemical stability of the compound assessed as compound remaining after 120 mins relative to control; format: physicochemical; conditions: read-out: Stability
Human orthopneumovirus = experiment: Antiviral activity against Human respiratory syncytial virus A2 infected in Hep2 cells assessed as reduction in virus-induced cytopathic effect incubated for 4 days by CellTiter-Glo viability reagent based assay; format: functional, organism-based
CCRF-CEM [14] = experiment: Induction of cell cycle arrest in human CCRF-CEM cells assessed as accumulation at G2/M phase at 5 times IC50 concentration after 24 hrs by propidium iodide-staining based flow cytometry (reference value: 19.22%); format: functional
CCRF-CEM [15] = experiment: Induction of cell cycle arrest in human CCRF-CEM cells assessed as accumulation at subG1 phase at IC50 concentration after 24 hrs by propidium iodide-staining based flow cytometry (reference value: 3.45%); format: functional
[16] = Chemical stability of the compound assessed as compound remaining after 60 mins relative to control; format: physicochemical; conditions: read-out: Stability
[17] = Metabolic stability in human liver microsomes assessed as compound remaining at 5 umol/L after 30 mins relative to control; format: ADME, Microsome; conditions: read-out: Stability; how it was run: as §1
Human alphaherpesvirus 1 = experiment: Antiviral activity against human herpesvirus 1 HF infected in African green monkey Vero cells assessed as inhibited virus-induced cytopathic effect incubated for 3 days by XTT assay; format: functional, organism-based
CCRF-CEM [18] = experiment: Inhibition of DNA synthesis in human CCRF-CEM cells assessed as DNA synthesis level at IC50 concentration after 24 hrs by BrdU incorporation assay (reference value: 43.39%); format: functional; set-up: scale not given: the % may be the effect or the level left
CCRF-CEM [19] = experiment: Inhibition of RNA synthesis in human CCRF-CEM cells assessed as RNA synthesis level at IC50 concentration after 24 hrs by BrU incorporation assay (reference value: 49.89%); format: functional; set-up: scale not given: the % may be the effect or the level left
MRC5 = experiment: Antiproliferative activity against human MRC5 cells after 3 days by MTS assay; conditions: MRC5, 72 h
[20] = Stability in human plasma assessed as compound remaining at 3.3 umol/L after 120 mins by RF-MS analysis relative to control; format: ADME, cell-free; conditions: read-out: Stability
Influenza A virus = experiment: Antiviral activity against Influenza A virus (A/Mexico/4108/2009(H1N1)) infected in MDCK cells assessed as inhibited virus-induced cytopathic effect incubated for 2 days by XTT assay; format: functional, organism-based
[21] = Antiproliferative activity against human K562-TAX cells after 3 days by MTS assay; format: functional, cell-based; conditions: 72 h
HeLa S3 = experiment: Antiproliferative activity against human HeLaS3 cells after 72 hrs by XTT assay; format: functional, cell-based; conditions: HeLa S3, 72 h
Hepatitis C virus [22] = experiment: Antiviral activity against Hepatitis C virus genotype 1b infected in human Huh-luc replicon cells after 3 days by luciferase assay; format: functional, organism-based, Hepacivirus hominis; conditions: subtype 1b, 72 h
Adenosine kinase [23] = biological target: T1, Adenosine kinase (Homo sapiens, UniProt P55263); experiment: Substrate activity at recombinant human ADK assessed as compound phosphorylation at 50 uM after 20 mins in presence of [3H]-adenosine by UPLC; format: ADME
T1 sequence (P55263 whole entry): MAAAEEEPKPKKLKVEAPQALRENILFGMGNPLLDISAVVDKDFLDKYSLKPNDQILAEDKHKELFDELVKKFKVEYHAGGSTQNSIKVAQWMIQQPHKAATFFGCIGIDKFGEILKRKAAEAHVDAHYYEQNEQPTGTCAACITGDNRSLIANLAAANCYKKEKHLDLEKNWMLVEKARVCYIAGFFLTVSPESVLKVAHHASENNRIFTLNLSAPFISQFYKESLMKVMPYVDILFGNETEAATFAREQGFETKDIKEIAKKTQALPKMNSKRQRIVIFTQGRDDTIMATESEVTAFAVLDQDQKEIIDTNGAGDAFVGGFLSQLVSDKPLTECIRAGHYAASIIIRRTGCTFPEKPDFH

[24] = Chemical stability of the compound assessed as compound remaining after 15 mins relative to control; format: physicochemical; conditions: read-out: Stability
[25] = Chemical stability of the compound assessed as compound remaining after 30 mins relative to control; format: physicochemical; conditions: read-out: Stability
HCT-116 [26] = experiment: Antiproliferative activity against human HCT116 cells after 3 days by MTS assay; format: functional, cell-based; conditions: HCT-116, 72 h
Coxsackievirus B3 = experiment: Antiviral activity against Human coxsackie B3 Nancy infected in human HeLa cells assessed as inhibited virus-induced cytopathic effect incubated for 2 days by XTT assay; format: functional, organism-based
A549 = experiment: Antiproliferative activity against human A549 cells after 3 days by MTS assay; format: functional, cell-based; conditions: A549, 72 h
[27] = Cytotoxicity against human Hep2 cells assessed as reduction in cell viability after 3 days by CellTiter-Glo assay; format: cell-based; conditions: HEp-2 cells
[28] = Antiproliferative activity against human CEM-DNR-bulk cells after 3 days by MTS assay; conditions: 72 h
[29] = Stability in human plasma assessed as compound remaining at 3.3 umol/L after 60 mins by RF-MS analysis relative to control; format: ADME, cell-free; conditions: read-out: Stability
U2OS = experiment: Antiproliferative activity against human U2OS cells after 3 days by MTS assay; format: functional, cell-based; conditions: 72 h
HCT-116 [30] = experiment: Antiproliferative activity against p53 gene knocked out human HCT116 cells after 3 days by MTS assay; format: functional, cell-based; conditions: HCT-116, 72 h
CCRF-CEM [31] = experiment: Antiproliferative activity against human CCRF-CEM cells after 3 days by MTS assay; format: functional, cell-based; conditions: 72 h
BJ = experiment: Antiproliferative activity against human BJ cells after 3 days by MTS assay; conditions: 72 h
CCRF-CEM [32] = experiment: Induction of cell cycle arrest in human CCRF-CEM cells assessed as accumulation at subG1 phase at 5 times IC50 concentration after 24 hrs by propidium iodide-staining based flow cytometry (reference value: 3.45%); format: functional
CCRF-CEM [33] = experiment: Inhibition of mitosis in human CCRF-CEM cells assessed Ser10 H3 phosphorylation positive cells at 5 times IC50 concentration after 24 hrs by flow cytometry relative to total cell population (reference value: 1.36%); format: functional; set-up: scale not given: the % may be the effect or the level left
dengue virus type 2 = experiment: Antiviral activity against Dengue virus 2 Thailand/16681/84 infected in African green monkey Vero cells assessed as inhibition of virus replication incubated for 3 days by fluorescence microscopy; format: functional, organism-based
CCRF-CEM [34] = experiment: Inhibition of DNA synthesis in human CCRF-CEM cells assessed as DNA synthesis level at 5 times IC50 concentration after 24 hrs by BrdU incorporation assay (reference value: 43.39%); format: functional; set-up: scale not given: the % may be the effect or the level left
Adenosine kinase [35] = biological target: T1, Adenosine kinase; experiment: Inhibition of recombinant human ADK using [3H]-adenosine as substrate after 20 mins by TLC scanner-based analysis relative to control
How it was run: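 ADK inhibition: 50 μM adenosine substrate with 10 μM test compound and 97 ng enzyme, 20 min at 37 °C.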

K562 = experiment: Antiproliferative activity against human K562 cells after 3 days by MTS assay; format: functional, cell-based; conditions: K562, 72 h
HepG2 = experiment: Antiproliferative activity against human HepG2 cells after 72 hrs by XTT assay; format: functional, cell-based; conditions: HepG2, 72 h
Hepatitis C virus [36] = experiment: Antiviral activity against Hepatitis C virus genotype 2a infected in human Huh-luc replicon cells after 3 days by luciferase assay; format: functional, organism-based, Hepacivirus hominis; conditions: subtype 2a, 72 h
CCRF-CEM [37] = experiment: Induction of cell cycle arrest in human CCRF-CEM cells assessed as accumulation at G2/M phase at IC50 concentration after 24 hrs by propidium iodide-staining based flow cytometry (reference value: 19.22%); format: functional
CCRF-CEM [38] = experiment: Induction of cell cycle arrest in human CCRF-CEM cells assessed as accumulation at S phase at 5 times IC50 concentration after 24 hrs by propidium iodide-staining based flow cytometry (reference value: 41.08%); format: functional

## CSc1ncnc2c1c1c(ccn1C)n2[C@@H]1O[C@H](CO)[C@@H](O)[C@H]1O
CCRF-CEM [1]
  Activity: 56.36%
[2]
  remaining at 1 h, 5 µM: 97%
[3]
  fraction unbound: 0.11
CCRF-CEM [4]
  Activity: 3.56%
CCRF-CEM [5]
  Activity: 26.28%
[6]
  remaining at 0.25 h, 5 µM: 99%
[7]
  log(permeability): -5.69
CCRF-CEM [8]
  Activity: 40.55%
CCRF-CEM [9]
  Activity: 0.33%
[10]
  remaining at 0.25 h, 3.3 µM: 100%
[11]
  IC50 at 72 h: 0.16 µM
[12]
  remaining at 0.5 h, 3.3 µM: 99%
HL-60
  pIC50: 6.24
[13]
  remaining at 2 h: 97%
Human orthopneumovirus
  Activity: inactive
CCRF-CEM [14]
  Activity: 16.52%
CCRF-CEM [15]
  Activity: 5.61%
[16]
  remaining at 1 h: 98%
[17]
  remaining at 0.5 h, 5 µM: 99%
Human alphaherpesvirus 1
  Activity: inactive
CCRF-CEM [18]
  Activity: 30.41%
CCRF-CEM [19]
  Activity: 21.43%
MRC5
  pIC50: < 4.30
[20]
  remaining at 2 h, 3.3 µM: 98%
Influenza A virus
  Activity: inactive
[21]
  pIC50: 4.30
HeLa S3
  pIC50: 5.87
Hepatitis C virus [22]
  pEC50: 7.40
Adenosine kinase [23]
  Activity: 33%
[24]
  remaining at 0.25 h: 100%
[25]
  remaining at 0.5 h: 99%
HCT-116 [26]
  pIC50: 6.52
Coxsackievirus B3
  Activity: inactive
A549
  pIC50: < 4.30
[27]
  CC50 at 72 h: > 44.4 µM
[28]
  pIC50: < 4.30
[29]
  remaining at 1 h, 3.3 µM: 98%
U2OS
  pIC50: 5.85
HCT-116 [30]
  pIC50: 6.42
CCRF-CEM [31]
  pIC50: 6.47
BJ
  pIC50: 5.29
CCRF-CEM [32]
  Activity: 12.67%
CCRF-CEM [33]
  Activity: 1.49%
Dengue virus type 2
  Activity: inactive
CCRF-CEM [34]
  Activity: 7.8%
Adenosine kinase [35]
  pIC50: < 5.00
K562
  pIC50: 6.41
HepG2
  pIC50: 5.82
Hepatitis C virus [36]
  pEC50: 6.89
CCRF-CEM [37]
  Activity: 17.36%
CCRF-CEM [38]
  Activity: 42.94%
